Data as given in ChEMBL document CHEMBL1132559 (J Med Chem, 1999).

Assays:
[1] = target: T1, 5-hydroxytryptamine receptor 2A (Rattus norvegicus, UniProt P14842); assay: Compound was tested for it's binding affinity towards 5-hydroxytryptamine 2A receptor
Method in brief: (§1)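 Radioligand displacement on rat cortical membranes using [3H]ketanserin (1.0 nM), with methysergide as the reference compound. IC50 derived from six test concentrations, each in triplicate, in one experiment. Run at an external screening laboratory.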

Rattus norvegicus [2] = species on record: Rattus norvegicus; assay: In vitro functional activity (pA2) by using isolated rat vas deferens smooth muscle preparation (on adrenergic system); details: Muscle tissue, read-out: pA2 (converted)
Method in brief: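 Vas deferens from male Sprague–Dawley rats (200-300 g), 3-4 preparations, isometric contraction recorded. Cumulative L-noradrenaline concentration-response curves built stepwise once each response was steady.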

[3] = target: T2, Adrenergic receptor alpha-1 (Rattus norvegicus, UniProt P15823+P23944+P43140); assay: Compound was tested for it's binding affinity towards alpha-1 adrenergic receptor; assay type: protein assay
T2 sequence (P15823 whole entry): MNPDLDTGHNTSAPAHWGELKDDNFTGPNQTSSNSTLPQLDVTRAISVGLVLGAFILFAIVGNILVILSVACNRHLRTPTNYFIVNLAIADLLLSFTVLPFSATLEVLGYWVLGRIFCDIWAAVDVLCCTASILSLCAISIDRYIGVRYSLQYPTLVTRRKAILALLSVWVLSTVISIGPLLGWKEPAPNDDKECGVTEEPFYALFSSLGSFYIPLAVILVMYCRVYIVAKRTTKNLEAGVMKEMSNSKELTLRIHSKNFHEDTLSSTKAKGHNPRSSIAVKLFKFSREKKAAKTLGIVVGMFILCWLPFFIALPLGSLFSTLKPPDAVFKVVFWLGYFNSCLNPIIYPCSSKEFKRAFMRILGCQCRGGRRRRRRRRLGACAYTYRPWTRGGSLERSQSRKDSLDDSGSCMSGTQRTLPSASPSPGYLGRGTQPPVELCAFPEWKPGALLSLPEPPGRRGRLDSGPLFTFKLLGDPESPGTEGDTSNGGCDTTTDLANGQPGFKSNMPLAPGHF
T2 sequence (P23944 whole entry): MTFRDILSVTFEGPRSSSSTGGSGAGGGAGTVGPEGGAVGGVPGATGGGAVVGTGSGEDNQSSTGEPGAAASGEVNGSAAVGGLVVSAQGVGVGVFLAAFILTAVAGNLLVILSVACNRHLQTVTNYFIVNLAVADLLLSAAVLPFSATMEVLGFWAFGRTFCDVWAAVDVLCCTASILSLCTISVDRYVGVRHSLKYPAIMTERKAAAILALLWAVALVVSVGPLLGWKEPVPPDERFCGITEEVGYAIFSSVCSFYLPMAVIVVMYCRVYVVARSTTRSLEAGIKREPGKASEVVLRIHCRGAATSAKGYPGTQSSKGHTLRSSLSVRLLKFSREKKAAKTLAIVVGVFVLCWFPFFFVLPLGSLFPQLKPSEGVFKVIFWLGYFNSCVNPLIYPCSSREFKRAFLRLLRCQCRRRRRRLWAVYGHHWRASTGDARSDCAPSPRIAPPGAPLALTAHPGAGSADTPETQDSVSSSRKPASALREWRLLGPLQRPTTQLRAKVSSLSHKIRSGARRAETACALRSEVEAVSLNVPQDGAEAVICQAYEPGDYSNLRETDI
T2 sequence (P43140 whole entry): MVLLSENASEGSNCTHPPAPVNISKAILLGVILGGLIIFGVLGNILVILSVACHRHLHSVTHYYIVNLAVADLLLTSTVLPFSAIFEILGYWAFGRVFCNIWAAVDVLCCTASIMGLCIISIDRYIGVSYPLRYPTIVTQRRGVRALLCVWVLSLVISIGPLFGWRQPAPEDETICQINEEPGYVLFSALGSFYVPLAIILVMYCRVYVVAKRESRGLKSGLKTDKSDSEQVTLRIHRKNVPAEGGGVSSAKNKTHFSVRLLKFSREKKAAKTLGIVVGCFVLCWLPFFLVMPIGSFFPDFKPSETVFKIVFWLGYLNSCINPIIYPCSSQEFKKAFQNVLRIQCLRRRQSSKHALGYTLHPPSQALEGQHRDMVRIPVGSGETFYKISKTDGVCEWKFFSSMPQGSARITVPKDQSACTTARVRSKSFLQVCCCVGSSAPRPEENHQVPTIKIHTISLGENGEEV
Method in brief: (§2)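 Radioligand displacement on rat cortical membranes using [3H]prazosin (0.5 nM), with prazosin as the reference compound. IC50 derived from six test concentrations, each in triplicate, in one experiment. Run at an external screening laboratory.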

Rattus norvegicus [4] = species on record: Rattus norvegicus; assay: In vitro functional activity (pA2) by using isolated rat aorta smooth muscle preparation (on serotonergic system); details: Muscle tissue, read-out: pA2 (converted)
Method in brief: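 Aorta strips from male Sprague–Dawley rats (200-300 g), 3-7 preparations, isometric contraction recorded. Cumulative serotonin concentration-response curves built stepwise once each response was steady.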

[5] = target: D(2) dopamine receptor (Rattus norvegicus) (UniProt P61169); assay: Displacement of [3H]sulpiride from rat striatal membrane Dopamine receptor D2 at 10e-7 M
D(2) dopamine receptor (Rattus norvegicus), sequence (P61169 whole entry): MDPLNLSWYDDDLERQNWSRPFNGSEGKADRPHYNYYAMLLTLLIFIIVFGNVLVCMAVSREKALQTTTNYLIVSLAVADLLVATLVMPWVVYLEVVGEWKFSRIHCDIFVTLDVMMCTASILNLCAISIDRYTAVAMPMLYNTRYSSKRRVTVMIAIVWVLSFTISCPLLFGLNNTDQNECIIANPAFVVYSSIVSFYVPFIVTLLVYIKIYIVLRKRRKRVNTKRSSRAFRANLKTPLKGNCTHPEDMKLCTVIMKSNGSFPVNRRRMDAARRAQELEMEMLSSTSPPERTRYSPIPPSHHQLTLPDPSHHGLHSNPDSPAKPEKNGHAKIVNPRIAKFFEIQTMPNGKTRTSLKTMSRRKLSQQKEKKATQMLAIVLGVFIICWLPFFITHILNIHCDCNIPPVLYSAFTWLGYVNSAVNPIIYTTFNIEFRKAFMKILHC
Method in brief: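 Single-concentration screen at 10^-7 M: displacement of [3H]sulpiride (3.0 nM) from rat striatal membranes, sulpiride as reference. Reported as % inhibition versus binding with no drug, mean of duplicate tubes in one experiment.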

[6] = target: 5-hydroxytryptamine receptor 2A (Rattus norvegicus) (UniProt P14842); assay: Displacement of [3H]ketanserin from rat cortical membrane 5-hydroxytryptamine 2A receptor at 10e-7 M
5-hydroxytryptamine receptor 2A (Rattus norvegicus), sequence (P14842 whole entry): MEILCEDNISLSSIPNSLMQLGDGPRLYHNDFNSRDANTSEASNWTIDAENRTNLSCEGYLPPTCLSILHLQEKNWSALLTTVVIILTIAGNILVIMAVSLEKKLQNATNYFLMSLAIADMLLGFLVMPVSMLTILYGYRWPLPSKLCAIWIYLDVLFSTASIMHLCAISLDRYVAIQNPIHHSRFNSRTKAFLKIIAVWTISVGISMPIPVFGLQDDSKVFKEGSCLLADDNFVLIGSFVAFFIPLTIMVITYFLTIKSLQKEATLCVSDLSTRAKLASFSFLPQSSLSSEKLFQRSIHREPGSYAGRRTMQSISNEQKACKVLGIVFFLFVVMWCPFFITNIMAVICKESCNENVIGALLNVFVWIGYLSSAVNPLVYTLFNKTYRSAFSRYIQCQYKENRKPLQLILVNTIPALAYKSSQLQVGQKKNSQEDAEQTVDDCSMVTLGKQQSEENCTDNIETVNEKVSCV
Method in brief: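 Single-concentration screen at 10^-7 M: displacement of [3H]ketanserin (1.0 nM) from rat cortical membranes, methysergide as reference. Reported as % inhibition versus binding with no drug, mean of duplicate tubes in one experiment. Checked against a verification screen.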

[7] = target: T1, 5-hydroxytryptamine receptor 2A; assay: Compound was tested for the inhibition of [3H]ketanserin binding to 5-hydroxytryptamine 2A receptor; method in brief: as §1
[8] = system: Sigma non-opioid intracellular receptor 1 (Sus scrofa); assay: Inhibition of [3H](+)-pentazocine binding to Sigma opioid receptor type 1 of pig brain membranes at 10e-7 M
[9] = target: T2, Adrenergic receptor alpha-1; assay: Compound was tested for the inhibition of [3H]-prazosin binding to Alpha-1 adrenergic receptor; assay type: protein assay; method in brief: as §2
[10] = target: Adrenergic receptor alpha-1 (Rattus norvegicus) (UniProt P15823+P23944+P43140); assay: Displacement of [3H]prazosin from Alpha-1 adrenergic receptor of rat cortical membrane at 10e-7 M
Method in brief: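 Single-concentration screen at 10^-7 M: displacement of [3H]prazosin (0.5 nM) from rat cortical membranes, prazosin as reference. Reported as % inhibition versus binding with no drug, mean of duplicate tubes in one experiment. Checked against a verification screen.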

[11] = target: Norepinephrine transporter (Rattus norvegicus) (UniProt Q9WTR4); assay: Inhibition of [3H]desmethylimipramine binding to […] of rat cortical membrane at 10e-7 M
Norepinephrine transporter (Rattus norvegicus), sequence (Q9WTR4 as listed by the source): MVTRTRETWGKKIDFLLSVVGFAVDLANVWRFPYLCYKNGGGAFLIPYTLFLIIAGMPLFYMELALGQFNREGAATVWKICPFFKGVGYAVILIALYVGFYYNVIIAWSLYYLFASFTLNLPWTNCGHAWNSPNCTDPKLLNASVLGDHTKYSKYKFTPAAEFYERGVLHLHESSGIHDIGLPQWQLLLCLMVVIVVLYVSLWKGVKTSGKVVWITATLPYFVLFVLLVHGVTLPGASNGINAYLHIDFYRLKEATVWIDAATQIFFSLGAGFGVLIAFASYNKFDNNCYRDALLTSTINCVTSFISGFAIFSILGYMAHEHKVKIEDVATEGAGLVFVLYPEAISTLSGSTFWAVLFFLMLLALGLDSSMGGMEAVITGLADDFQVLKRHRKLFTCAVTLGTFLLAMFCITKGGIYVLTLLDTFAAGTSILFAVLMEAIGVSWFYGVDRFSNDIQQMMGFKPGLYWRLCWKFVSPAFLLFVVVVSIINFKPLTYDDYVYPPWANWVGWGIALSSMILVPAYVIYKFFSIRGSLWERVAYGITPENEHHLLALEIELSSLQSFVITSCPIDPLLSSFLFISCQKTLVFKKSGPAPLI
Method in brief: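 Single-concentration screen at 10^-7 M: displacement of [3H]desmethylimipramine (3.0 nM) from rat cortical membranes, desipramine as reference. Reported as % inhibition versus binding with no drug, mean of duplicate tubes in one experiment.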

[12] = system: Serotonin transporter (Rattus norvegicus); assay: Displacement of [3H]-citalopram from rat forebrain membrane serotonin transporter at 10e-7 M
[13] = target: Histamine H1 receptor (Bos taurus) (UniProt P30546); assay: Inhibition of [3H]pyrilamine binding to Histamine H1 receptor of bovine cerebellar membrane at 10e-7 M
Histamine H1 receptor (Bos taurus), sequence (P30546 whole entry): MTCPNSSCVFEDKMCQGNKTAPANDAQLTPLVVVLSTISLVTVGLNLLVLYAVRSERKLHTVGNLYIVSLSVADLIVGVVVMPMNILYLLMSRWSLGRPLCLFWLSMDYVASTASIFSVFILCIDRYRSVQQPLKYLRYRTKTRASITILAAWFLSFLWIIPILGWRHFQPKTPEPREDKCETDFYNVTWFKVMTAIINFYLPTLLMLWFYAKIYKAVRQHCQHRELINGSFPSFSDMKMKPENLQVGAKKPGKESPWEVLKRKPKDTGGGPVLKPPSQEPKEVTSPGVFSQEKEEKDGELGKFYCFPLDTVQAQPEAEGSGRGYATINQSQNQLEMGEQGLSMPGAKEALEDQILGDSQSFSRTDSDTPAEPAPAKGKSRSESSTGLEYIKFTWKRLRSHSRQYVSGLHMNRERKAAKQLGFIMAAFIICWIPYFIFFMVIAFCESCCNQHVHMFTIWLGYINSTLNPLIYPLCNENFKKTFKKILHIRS
Method in brief: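 Single-concentration screen at 10^-7 M: displacement of [3H]pyrilamine (2.0 nM) from bovine cerebellar membranes, triprolidine as reference. Reported as % inhibition versus binding with no drug, mean of duplicate tubes in one experiment.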

[14] = target: T2, Adrenergic receptor alpha-1; assay: Compound was tested for it's binding affinity towards Alpha-1 adrenergic receptor; assay type: protein assay; method in brief: as §2

T1 sequence (P14842 whole entry): as the sequence (P14842 whole entry) above

SMILES	IC50 [1] [nM]	IC50 [3] [nM]	inhibition [5] [%]	inhibition [6] [%]	IC50 [7] [nM]	inhibition [8] [%]	IC50 [9] [nM]	inhibition [10] [%]	inhibition [11] [%]	inhibition [12] [%]	inhibition [13] [%]	IC50 [14] [nM]	Kb (Rattus norvegicus [2]) [nM]	Kb (Rattus norvegicus [4]) [nM]
CC(CN1CCN(c2cccc(Cl)c2)CC1)Cn1nc2ccccn2c1=O (centres undefined)	–	–	3	52	94	34	531	27	0	4	7	–	–	–
CC(CCn1nc2ccccn2c1=O)N1CCN(c2cccc(Cl)c2)CC1 (centres undefined)	–	–	2	65	17	58	627	26	0	63	31	–	–	–
CC1CN(CCCn2nc3ccccn3c2=O)C(C)(C)CN1c1cccc(Cl)c1 (centres undefined)	–	–	3	40	–	81	–	11	0	38	9	–	–	–
O=c1n(CCCNCCNc2cccc(Cl)c2)nc2ccccn12	–	–	3	4	–	29	–	8	0	10	0	–	–	–
CN(CCNCCCn1nc2ccccn2c1=O)c1cccc(Cl)c1	–	–	4	0	–	65	–	12	0	23	0	–	–	–
CC(CN1CCN(c2cccc(Cl)c2)C(C)C1)Cn1nc2ccccn2c1=O (centres undefined)	–	–	0	20	–	65	–	7	0	6	12	–	–	–
CN(CCCn1nc2ccccn2c1=O)CCNc1cccc(Cl)c1	–	–	2	0	–	30	–	10	4	15	0	–	–	–
CC1CN(CCCn2nc3ccccn3c2=O)CCN1c1cccc(Cl)c1 (centres undefined)	–	–	0	34	–	68	–	25	0	15	7	–	–	–
O=c1n(CCCN2CCN(c3cccc(Cl)c3)CC2)nc2ccccn12	–	–	12	78	–	–	–	–	0	–	5	–	–	–

Continued, in another order:

IC50 [1] [nM]	IC50 [3] [nM]	inhibition [5] [%]	inhibition [6] [%]	IC50 [7] [nM]	inhibition [8] [%]	IC50 [9] [nM]	inhibition [10] [%]	inhibition [11] [%]	inhibition [12] [%]	inhibition [13] [%]	IC50 [14] [nM]	SMILES	Kb (Rattus norvegicus [2]) [nM]	Kb (Rattus norvegicus [4]) [nM]
25.4	981	–	–	–	–	–	–	–	–	–	–	C[C@H]1CN(c2cccc(Cl)c2)CCN1CCCn1nc2ccccn2c1=O	3980	3.16
–	–	8	69	31	43	471	37	2	45	13	–	CC1CN(c2cccc(Cl)c2)CCN1CCCn1nc2ccccn2c1=O (centres undefined)	–	–
–	–	4	0	–	9	–	2	0	0	4	–	CC1C(=O)N(c2cccc(Cl)c2)CCN1CCCn1nc2ccccn2c1=O (centres undefined)	–	–
–	–	10	60	169	43	493	44	0	20	14	–	CCC1CN(c2cccc(Cl)c2)CCN1CCCn1nc2ccccn2c1=O (centres undefined)	–	–
234	–	–	–	–	–	–	–	–	–	–	533	C[C@@H]1CN(c2cccc(Cl)c2)CCN1CCCn1nc2ccccn2c1=O	158	12.6
–	–	0	5	–	12	–	5	0	2	2	–	O=C1CN(CCCn2nc3ccccn3c2=O)CCN1c1cccc(Cl)c1	–	–
